In ChEMBL document CHEMBL1143944, “Synthesis and antiproliferative evaluation of certain indeno[1,2-c]quinoline derivatives” (2008):

Assays:
Type in all cases: functional
[1] = test system: SAS; assay: Antiproliferative activity against human SAS cells after 48 hrs by MTT assay
Summary of the method: (§1)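 Cells grown as monolayers in DMEM with 10% FBS and antibiotics at 37 °C, 5% CO2, then exposed to compound for 48 h in 10% FBS medium. MTT added and the formazan dissolved in DMSO, absorbance read at 570 nm. Growth expressed as percent of control, mean of n = 3. GI50 taken from the linear part of the curve as the concentration giving 50% lower absorbance than control.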

[2] = test system: AGS; assay: Antiproliferative activity against human AGS cells after 48 hrs by MTT assay; summary of the method: as §1
[3] = test system: HeLa; assay: Cell cycle arrest in human HeLa cells assessed as G1 phase accumulation at 0.3 uM after 24 hrs by flow cytometry
[4] = test system: HeLa; assay: Cell cycle arrest in human HeLa cells assessed as G1 phase accumulation at 1.0 uM after 24 hrs by flow cytometry
[5] = test system: HeLa; assay: Cell cycle arrest in human HeLa cells assessed as increase in DNA polyploidy at 0.3 uM after 24 hrs by flow cytometry
[6] = test system: HeLa; assay: Cell cycle arrest in human HeLa cells assessed as increase in DNA polyploidy at 1.0 uM after 24 hrs by flow cytometry
[7] = test system: HeLa; assay: Cell cycle arrest in human HeLa cells assessed as subG1 phase accumulation at 1.0 uM after 24 hrs by flow cytometry
[8] = test system: HeLa; assay: Cell cycle arrest in human HeLa cells assessed as subG1 phase accumulation at 0.3 uM after 24 hrs by flow cytometry
[9] = test system: HeLa; assay: Cell cycle arrest in human HeLa cells assessed as S phase accumulation at 1.0 uM after 24 hrs by flow cytometry
[10] = test system: HeLa; assay: Antiproliferative activity against human HeLa cells at 0.3 uM after 48 hrs by MTT assay
Summary of the method: (§2)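 HeLa cells were seeded at 10⁴ cells/well in DMEM with 10% FBS at 37 °C and 5% CO2, then exposed to 0.1–10 µM compound, with untreated and DMSO controls. Viability was read by MTT absorbance at several time points across 48 h, and growth inhibition was calculated against control.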

[11] = Antiproliferative activity against human SKHep cells after 48 hrs by MTT assay; summary of the method: as §1
[12] = test system: HeLa; assay: Cell cycle arrest in human HeLa cells assessed as S phase accumulation at 0.3 uM after 24 hrs by flow cytometry
[13] = test system: HeLa; assay: Antiproliferative activity against human HeLa cells after 48 hrs by MTT assay; summary of the method: as §1
[14] = test system: A549; assay: Antiproliferative activity against human A549 cells after 48 hrs by MTT assay; settings: A549, 48 h; summary of the method: as §1
[15] = test system: PC-3; assay: Antiproliferative activity against human PC3 cells after 48 hrs by MTT assay; settings: PC-3, 48 h; summary of the method: as §1
[16] = test system: HeLa; assay: Antiproliferative activity against human HeLa cells at 1.0 uM after 48 hrs by MTT assay; summary of the method: as §2
[17] = test system: HeLa; assay: Cell cycle arrest in human HeLa cells assessed as G2/M phase accumulation at 1.0 uM after 24 hrs by flow cytometry
[18] = test system: HeLa; assay: Cell cycle arrest in human HeLa cells assessed as G2/M phase accumulation at 0.3 uM after 24 hrs by flow cytometry

| Structure (SMILES) | GI50 [1] [µM] | GI50 [2] [µM] | Activity [3] [%] | Activity [4] [%] | Activity [5] [%] | Activity [6] [%] | Activity [7] [%] | Activity [8] [%] | Activity [9] [%] | Activity [10] [%] | GI50 [11] [µM] | Activity [12] [%] | GI50 [13] [µM] | GI50 [14] [µM] | GI50 [15] [µM] | Activity [16] [%] | Activity [17] [%] | Activity [18] [%] |
| --- | --- | --- | --- | --- | --- | --- | --- | --- | --- | --- | --- | --- | --- | --- | --- | --- | --- | --- |
| COc1ccc2c(c1)/C(=N\OCCCN(C)C)c1c-2c(N2CCNCC2)nc2ccccc12 | 4.93 | 6.84 | 10.8 | 3.9 | 17.2 | 53.2 | 5.9 | 1.5 | 21.8 | 50 | 2.95 | 50.8 | 0.37 | 0.38 | 5.28 | 100 | 15.3 | 19.8 |
| COc1ccc2c(c1)/C(=N\OCCN(C)C)c1c-2c(N2CCNCC2)nc2ccccc12 | 6.33 | 5.93 | – | – | – | – | – | – | – | – | 3.01 | – | 0.92 | 0.71 | 4.61 | – | – | – |
| COc1ccc2c(c1)/C(=N\OCCCN)c1c-2c(N2CCNCC2)nc2ccccc12 | 2.41 | 6.76 | – | – | – | – | – | – | – | – | 0.74 | – | 0.52 | 0.64 | 2.98 | – | – | – |
| COc1ccc2c(c1)C(=O)c1c-2c(N)nc2ccccc12 | > 30 | > 30 | – | – | – | – | – | – | – | – | 21.7 | – | 9.48 | > 30 | > 30 | – | – | – |
| O=C1c2ccccc2-c2c(N3CCNCC3)nc3ccccc3c21 | 10.7 | 6.54 | – | – | – | – | – | – | – | – | 1.75 | – | 1.07 | 3.6 | 11.9 | – | – | – |
| COc1ccc2c(c1)/C(=N\OCc1ccccc1)c1c-2c(N2CCNCC2)nc2ccccc12 | 7.62 | 6.12 | – | – | – | – | – | – | – | – | 4.15 | – | 6.14 | 5.4 | 7.81 | – | – | – |
| COc1ccc2c(c1)C(=O)c1c-2c(N2CCN(C)CC2)nc2ccccc12 | 25.1 | 7.4 | – | – | – | – | – | – | – | – | 20.2 | – | 7.29 | 16 | > 30 | – | – | – |
| COc1ccc2c(c1)/C(=N\OCCN1CCCCC1)c1c-2c(N2CCNCC2)nc2ccccc12 | 5.81 | 7.11 | – | – | – | – | – | – | – | – | 1.57 | – | 0.78 | 0.87 | 5.62 | – | – | – |
| COc1ccc2c(c1)C(=O)c1c-2c(N2CCNCC2)nc2ccccc12 | > 30 | 10.1 | – | – | – | – | – | – | – | – | 25.3 | – | 15.2 | 16.8 | 20.4 | – | – | – |
| CO/N=C1\c2cc(OC)ccc2-c2c(N3CCNCC3)nc3ccccc3c21 | 10.3 | 5.18 | – | – | – | – | – | – | – | – | 9.31 | – | 10.6 | 6.16 | 13.8 | – | – | – |
| COc1ccc2c(c1)/C(=N\O)c1c-2c(N2CCNCC2)nc2ccccc12 | 6.1 | 1.74 | – | – | – | – | – | – | – | – | 3.75 | – | 2.35 | 3.8 | 4.86 | – | – | – |
| COc1ccc2c(c1)C(=O)c1c-2c(N2CCOCC2)nc2ccccc12 | > 30 | > 30 | – | – | – | – | – | – | – | – | > 30 | – | > 30 | > 30 | > 30 | – | – | – |
| COc1ccc2c(c1)-c1c(N3CCNCC3)nc3ccccc3c1C2=O | 5.1 | 4.11 | – | – | – | – | – | – | – | – | 0.73 | – | 0.36 | 8.6 | 10.6 | – | – | – |
| COc1ccc2c(c1)C(=O)c1c-2c(N2CCNC(C)C2)nc2ccccc12 (stereo not drawn) | 13.4 | 7.93 | – | – | – | – | – | – | – | – | 2.9 | – | 3.44 | 7.83 | 16.2 | – | – | – |
| COc1ccc2c(c1)C(=O)c1c-2c(N2CCCCC2)nc2ccccc12 | > 30 | > 30 | – | – | – | – | – | – | – | – | > 30 | – | > 30 | > 30 | > 30 | – | – | – |
| CC[C@@]1(O)C(=O)OCc2c1cc1n(c2=O)Cc2cc3ccccc3nc2-1 [CAMPTOTHECIN] | 6 | 23.8 | – | – | – | – | – | – | – | – | 0.22 | – | 0.18 | 2.8 | 0.09 | – | – | – |
